GalR3 antag: blocks the human galanin receptor 3; HEK293 GalR3-CNG cAMP membrane potential fluorescence; galR3 body fused to GalR1 C-terminus; inhibition, % at 3 µM; 360,000 compounds, 0.44% hits;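 active means inhibition above the screen-wide average plus 3 SD, cut at about 13% in these data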;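 further: forskolin and galanin both at EC90 stimulate the cells; cAMP rise reported by CNG channel membrane potential dye signal; 0% = forskolin plus galanin with DMSO and 100% = forskolin alone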
Target sequence (O60755 1-299 limits assumed): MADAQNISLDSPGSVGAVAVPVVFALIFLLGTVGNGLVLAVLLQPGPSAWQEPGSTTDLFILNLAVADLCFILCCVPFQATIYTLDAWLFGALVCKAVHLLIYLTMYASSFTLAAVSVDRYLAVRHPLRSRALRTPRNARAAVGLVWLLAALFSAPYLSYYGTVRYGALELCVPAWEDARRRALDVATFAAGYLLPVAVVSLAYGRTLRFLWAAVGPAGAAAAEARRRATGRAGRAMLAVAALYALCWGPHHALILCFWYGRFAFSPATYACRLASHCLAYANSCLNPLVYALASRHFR
OX1R antag-1: blocks the human orexin 1 receptor; OX1R-expressing cells, FRET antagonist read-out; inhibition, % at 6.6 µM; 330,000 compounds, 1.8% hits; AID 485270; in the data active means inhibition mostly above about 38%, no sharp cut-off; inactive means mostly below about 40%;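 further: 0% = agonist challenge alone and 100% = reference antagonist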
OX1R antag-2: antagonists of human orexin 1 receptor; O43613; CHO/OX1R cells, Fluo-8 calcium fluorescence, orexin A; inhibition, % at 5 µM; 330,000 compounds, 0.43% hits;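 active means inhibition above its plate's threshold, mean inhibition of all tested compounds on the plate plus 3 SD, cut at about 37% in these data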;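 further: 0% = orexin A challenge wells and 100% = SB-334867-A antagonist wells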
CHO parental Ca: counter-screen: ATP calcium response change in parental CHO cells; inhibition, % at 5.6 µM; 330,000 compounds, 0.63% hits; parental CHO-K1, ATP-induced calcium, Fluo-8 fluorescence;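 active means inhibition above that plate's mean sample inhibition plus 3 SD, cut at about 26% in these data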;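 further: 0% = ATP-challenged DMSO wells and 100% = DMSO wells without ATP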
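Material: parental CHO cells / Compound: single nominal dose of 5.6 µM per compound / Signal: Fluo-8 fluorescence / Replicates: singlicate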
GPR7 antagonist: blocks human GPR7 receptor signaling; P48145; GPR7-expressing cells, fluorescence antagonist assay; inhibition, % at 4.4 µM; 290,000 compounds, 1.1% hits; AID 1861; in the data active means inhibition above about 16%, passing the limit was not always enough;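 further: cells stimulated with the agonist NPW; 0% = agonist with vehicle and 100% = vehicle without agonist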
GPR7 antag cf: confirmation of human GPR7 antagonists. shares compounds with GPR7 antagonist. GPR7-expressing cells, calcium fluorescence antagonist mode. inhibition, % at 4.4 µM. 2,400 compounds, 52% hits; in the data active means inhibition above about 24%;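 further: stimulated with the GPR7 agonist NPW; 0% = agonist plus vehicle and 100% = vehicle alone without agonist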
MCHR1 antag: counter-screen for GPR7 antagonists: antagonists of human MCHR1; shares compounds with GPR7 antagonist; MCHR1-expressing cells, fluorescence antagonist assay; inhibition, % at 4.4 µM; 2,400 compounds, 62% hits; AID 2148; in the data active means inhibition above about 22%;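 further: 0% = vehicle with agonist and 100% = vehicle without agonist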
An asterisk follows results filed as active; / = not tested or not shown. Shown are actives, neighbours in structure and some others; about 3.1% of the full set was active somewhere.

SMILES | GalR3 antag | OX1R antag-1 | OX1R antag-2 | CHO parental Ca | GPR7 antagonist | GPR7 antag cf | MCHR1 antag
CSCCC(NS(=O)(=O)c1ccc(Cl)cc1)C(=O)O (centres undefined) | -1 | 1 | -10 | 11 | -6 | / | /
CCOC(=O)C1=C(C)NC(C)=C(C(=O)OCC)C1C(=O)OCC(=O)NCc1ccccc1 | 2 | 8 | -30 | -21 | / | / | /
Cc1ccc(S(=O)(=O)/N=C(\N)Nc2nc(C)c3cc(C)c(C)cc3n2)cc1 | -6 | 18 | -45 | -12 | 30* | 14 | 21
COc1cccc(CC(=O)N2CCCC(CO)(Cc3ccc(F)cc3F)C2)c1 (centres undefined) | -12 | 16 | -35 | -1 | 26* | -7 | -9
CN(C)CCCN(C(=O)c1ccc2c(c1)OCCO2)c1nc2ccc(Cl)cc2s1 | -10 | 11 | 6 | 12 | 51* | 61* | 46*
COc1ccc(C(=O)N2CCCCC2c2cc(C(=O)NCc3ccc(Cl)c(Cl)c3)no2)cc1 (centres undefined) | -9 | / | / | / | / | / | /
CCOc1ccc(-c2cccc(NS(=O)(=O)c3cccc([N+](=O)[O-])c3)c2)nn1 | -4 | / | / | / | / | / | /
O=C(CCC1CCCCC1)Nc1c2c(nn1-c1ccc(F)cc1)CS(=O)(=O)C2 | -8 | 9 | 1 | -12 | 32* | 43* | 29*
Cc1c(NC(=O)c2cc(-n3cnnc3)ccc2Cl)cccc1-c1nc2ccccc2s1 | -10 | 13 | -30 | -23 | -8 | / | /
CC(C)n1cc(CN2CCCC(C(=O)Nc3cccc(-c4cc5ccccc5[nH]4)c3)C2)cn1 (centres undefined) | -2 | -3 | -11 | 1 | 27* | 42* | 56*
CC1(C(=O)NCc2ccccc2)CN(S(C)(=O)=O)CC(=O)N1CCCn1ccnc1 (centres undefined) | -4 | / | / | / | / | / | /
CCOC(=O)/C(=C/C=C1\Sc2cc(C)c(C)cc2N1CC)C(C)=O | -1 | / | / | / | 24* | 38* | 76*
CCN(CC(=O)Nc1c(F)cccc1F)C(=O)c1cc(S(=O)(=O)N(CC)CC)ccc1N1CCCCC1 | -5 | 16 | -34 | -35 | 29* | 32* | 26*
Cn1c(=O)c2[nH]c(N=NNc3ccccc3F)nc2n(C)c1=O | -5 | 10 | 3 | -12 | -17 | / | /
Cc1cccc2sc(N(CCCN(C)C)C(=O)c3ccc4ncsc4c3)nc12 | -10 | 18 | -11 | -18 | 26* | 39* | 29*
NS(=O)(=O)c1cccc(NC(=O)COC(=O)CC2CC3CCC2C3)c1 (centres undefined) | -5 | -7 | -14 | -11 | 36* | -6 | -6
CCSc1ncc(/C=N/Nc2ccc(Cl)cc2)n1C | -6 | 8 | -32 | -32 | 25* | 13 | 40*
CCN(CC)CCNC(=O)c1ccc(NC(=O)c2cn(-c3ccccc3)nc2-c2cccs2)cc1 | -4 | 25 | -2 | 18 | 22* | 35* | 45*
CCN(c1ccc(OC)cc1)S(=O)(=O)N1CCCC(C(=O)NCc2ccc(OC(C)C)cc2)C1 (centres undefined) | -5 | / | / | / | / | / | /
CCOC(=O)C1(Cc2ccc(OC)cc2)CCN(C(=O)c2cc(C)on2)CC1 | -5 | 5 | -6 | -26 | 25* | 0 | 3
O=C(CN1C(=O)/C(=C/c2ccccc2)SC1=S)NNC(=O)c1ccccc1O | -9 | 14 | -6 | 0 | -4 | / | /
CC1CCCC(C)N1S(=O)(=O)c1ccc(NC(=O)CNC2CCCC2)cc1 (centres undefined) | -9 | 10 | -6 | -7 | 54* | 23 | 6
O=C(CN(Cc1ccco1)C(=O)Cn1nnc(-c2ccc(F)cc2)n1)NC1CCCC1 | 3 | 15 | -19 | -3 | 10 | / | /
N=c1n(Cc2ccccc2)c2ccccc2n1CC(O)COc1ccc(Cl)cc1Cl (centres undefined) | -6 | / | / | / | 28* | 77* | 98*
COc1cc(C[C@@H](C)[C@@H](C)Cc2ccc(O)c(OC)c2)ccc1O | -4 | 4 | 10 | 10 | / | / | /
Cn1cc(C=O)c2cc(F)ccc21 | 0 | 12 | -10 | -3 | 4 | / | /
CCN(CC)S(=O)(=O)c1ccc(NC(=O)Nc2cccc(C(F)(F)F)c2)cc1 | 1 | 12 | 6 | 35* | 27* | 41* | 57*
